Calls of active or inactive are those of the source. No cut-off for these calls is given here.
Key:
[1] = species on record: Mus musculus; test: (§1) Compound was evaluated for its effective dose to inhibit gastric PGE-2; format: tissue-based; details: Stomach
Procedure, shortened: (§2)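 Mice with air pouches (18 h old) were dosed orally with compound or vehicle. After 1 h, 500 µL sterile 1% carrageenan was injected into the pouch, and mice were killed 5 h later. Pouch lavage (heparinized HBSS) was cooled on ice, and PGE2 was measured by EIA after solid-phase extraction. Excised stomachs were rinsed and incubated 15 min in PBS, and supernatant PGE2 was measured by EIA. ED50 from 3 or 4 doses, at least 8 mice/group.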

[2] = test system: Rattus norvegicus; test: Effective dose for inhibition of edema after oral administration (95% confidence limits); format: functional
Procedure, shortened: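 Adjuvant-induced arthritis in female Lewis rats, with oral dosing. Edema of the noninjected paw was read at day 21, 10 rats/group. ED50 was estimated by linear regression with 95% confidence limits.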

[3] = molecular target: T1, Prostaglandin G/H synthase 2 (Homo sapiens, UniProt P35354)
T1 sequence (P35354 whole entry): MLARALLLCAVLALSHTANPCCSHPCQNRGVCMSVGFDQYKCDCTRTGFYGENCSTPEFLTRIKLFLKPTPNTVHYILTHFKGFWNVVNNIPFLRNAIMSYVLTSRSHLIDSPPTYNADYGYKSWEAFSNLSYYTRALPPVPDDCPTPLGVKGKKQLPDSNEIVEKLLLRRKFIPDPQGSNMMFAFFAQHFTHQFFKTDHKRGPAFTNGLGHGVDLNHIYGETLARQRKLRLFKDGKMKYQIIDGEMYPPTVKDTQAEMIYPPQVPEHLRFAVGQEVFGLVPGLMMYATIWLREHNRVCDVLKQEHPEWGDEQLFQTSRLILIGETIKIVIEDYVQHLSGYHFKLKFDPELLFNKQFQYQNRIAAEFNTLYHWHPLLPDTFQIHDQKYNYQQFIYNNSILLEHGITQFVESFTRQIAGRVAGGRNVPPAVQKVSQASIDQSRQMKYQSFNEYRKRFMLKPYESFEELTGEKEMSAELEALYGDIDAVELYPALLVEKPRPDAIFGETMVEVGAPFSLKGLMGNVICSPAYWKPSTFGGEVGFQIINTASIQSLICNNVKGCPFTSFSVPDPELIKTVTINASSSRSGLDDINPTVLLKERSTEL

[4] = species on record: Mus musculus; test: (§3) Compound was evaluated for its effective dose to inhibit exudate PGE-2
Procedure, shortened: (§4)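 Mice given compound or vehicle orally 18 h after air-pouch induction; 1 h later 500 µL sterile 1% carrageenan injected into pouch; sacrifice 5 h after carrageenan. Pouch lavaged with 2 mL heparinized HBSS, kept on ice, PGE2 measured by EIA after solid-phase extraction. ED50 from 3 or 4 dose points, at least 8 mice/group.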

[5] = molecular target: Prostaglandin G/H synthase 1 (Homo sapiens, UniProt P23219); test: Tested in vitro for inhibition against Prostaglandin G/H synthase 1 in human blood
Prostaglandin G/H synthase 1 (Homo sapiens, UniProt P23219), sequence (P23219 whole entry): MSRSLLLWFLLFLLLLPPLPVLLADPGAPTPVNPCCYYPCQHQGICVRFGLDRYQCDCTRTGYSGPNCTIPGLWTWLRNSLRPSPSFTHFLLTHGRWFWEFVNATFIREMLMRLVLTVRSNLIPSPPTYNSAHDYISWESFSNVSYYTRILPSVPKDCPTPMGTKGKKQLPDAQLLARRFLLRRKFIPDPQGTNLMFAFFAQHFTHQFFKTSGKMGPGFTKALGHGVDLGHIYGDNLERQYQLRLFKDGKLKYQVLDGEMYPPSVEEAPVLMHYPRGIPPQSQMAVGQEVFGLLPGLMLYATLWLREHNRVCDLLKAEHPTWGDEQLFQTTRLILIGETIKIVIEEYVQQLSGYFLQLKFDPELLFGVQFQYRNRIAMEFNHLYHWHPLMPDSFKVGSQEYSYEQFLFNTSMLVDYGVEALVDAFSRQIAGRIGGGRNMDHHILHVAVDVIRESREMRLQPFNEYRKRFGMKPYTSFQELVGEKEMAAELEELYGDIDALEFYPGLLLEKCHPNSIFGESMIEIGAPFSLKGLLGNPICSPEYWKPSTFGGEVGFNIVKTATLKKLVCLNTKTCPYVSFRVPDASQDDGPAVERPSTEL

[6] = Gastric toxicity of the compound.
Procedure, shortened: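 Male Swiss mice, fasted overnight with water, were dosed orally at 400 mg/kg or given vehicle, and killed by cervical dislocation 5 h later. The stomach was opened and mucosal damage scored blind from 0 (normal) to 5 (perforation). Mean ± SEM, 8 animals/group.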

[7] = molecular target: T2, Prostaglandin G/H synthase 1 (Mus musculus, UniProt P22437); test: Inhibition against prostaglandin G/H synthase 1 from mouse resident macrophages
T2 sequence (P22437 whole entry): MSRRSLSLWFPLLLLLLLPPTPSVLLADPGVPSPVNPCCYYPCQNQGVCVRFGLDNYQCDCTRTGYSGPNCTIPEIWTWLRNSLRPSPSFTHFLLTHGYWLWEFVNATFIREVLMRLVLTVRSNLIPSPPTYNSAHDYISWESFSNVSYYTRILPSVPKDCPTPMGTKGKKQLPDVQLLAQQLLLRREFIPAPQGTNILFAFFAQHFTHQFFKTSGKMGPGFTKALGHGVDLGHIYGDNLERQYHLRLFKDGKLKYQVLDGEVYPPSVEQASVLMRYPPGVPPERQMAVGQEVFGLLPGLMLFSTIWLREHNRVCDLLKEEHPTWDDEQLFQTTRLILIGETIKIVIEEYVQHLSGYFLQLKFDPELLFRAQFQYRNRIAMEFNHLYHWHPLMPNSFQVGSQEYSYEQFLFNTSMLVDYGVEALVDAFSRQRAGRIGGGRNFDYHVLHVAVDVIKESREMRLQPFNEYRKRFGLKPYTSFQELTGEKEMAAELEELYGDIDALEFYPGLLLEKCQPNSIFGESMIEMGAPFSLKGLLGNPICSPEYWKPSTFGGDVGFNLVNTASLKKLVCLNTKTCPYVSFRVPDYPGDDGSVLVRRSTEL

[8] = molecular target: T3, Prostaglandin G/H synthase 2 (Mus musculus, UniProt Q05769); test: Inhibition against prostaglandin G/H synthase 2 from mouse resident macrophages
T3 sequence (Q05769 whole entry): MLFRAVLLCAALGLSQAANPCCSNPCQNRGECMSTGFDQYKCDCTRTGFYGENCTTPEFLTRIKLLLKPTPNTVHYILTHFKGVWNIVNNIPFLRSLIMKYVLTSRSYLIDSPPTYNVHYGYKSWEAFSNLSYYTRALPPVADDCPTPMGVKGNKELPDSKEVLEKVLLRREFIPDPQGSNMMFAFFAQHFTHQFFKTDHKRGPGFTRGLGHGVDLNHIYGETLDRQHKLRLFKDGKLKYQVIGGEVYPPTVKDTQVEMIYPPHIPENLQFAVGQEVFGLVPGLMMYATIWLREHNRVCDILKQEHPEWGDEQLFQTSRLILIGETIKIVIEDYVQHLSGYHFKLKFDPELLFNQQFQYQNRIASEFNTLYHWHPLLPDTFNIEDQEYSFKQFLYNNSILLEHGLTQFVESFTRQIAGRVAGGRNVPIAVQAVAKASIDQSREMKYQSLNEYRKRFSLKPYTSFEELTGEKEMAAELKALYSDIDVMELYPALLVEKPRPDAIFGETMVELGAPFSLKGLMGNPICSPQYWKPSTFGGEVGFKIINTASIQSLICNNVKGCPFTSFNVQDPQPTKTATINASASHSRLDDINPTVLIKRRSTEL

[9] = species on record: Mus musculus; test: Compound was evaluated for its effective dose to inhibit exudate PGE-2; In active; procedure, shortened: as §4
[10] = test system: Rattus norvegicus; test: Inhibition of edema after oral administration at 2 mg/kg, twice daily; format: functional
Procedure, shortened: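 Adjuvant-induced arthritis in female Lewis rats. Compound was given orally at 2 mg/kg twice daily, and noninjected paw edema inhibition was read at day 21, 10 rats/group.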

[11] = as §1; format: functional; details: Mus musculus, Stomach; procedure, shortened: as §2
[12] = test system: Rattus norvegicus; test: Effective dose for inhibition of edema of the non injected paw in rat
[13] = as §3; format: functional; details: Mus musculus; procedure, shortened: as §4
[14] = test system: Rattus norvegicus; test: Inhibition of edema after oral administration at 2 mg/kg/day; format: functional
Procedure, shortened: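 Adjuvant-induced arthritis in female Lewis rats. Compound was given orally at 2 mg/kg/day, and noninjected paw edema inhibition was read at day 21, 10 rats/group.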

Structure (SMILES) | IC50 [7] | IC50 [8] | also measured
Fc1ccc(-c2[nH]c(-c3ccc(F)cc3)c3c2C2CCC3C2)cc1 |  |  | ED50 [1]: > 40 mg/kg; ED50 [2]: 0.35 mg/kg/day; IC50 [3]: 0.08 nM; ED50 [4]: 6.8 mg/kg; IC50 [5]: 1000 nM; Gastric score [6]: 0.3
c1ccc([C@H]2N[C@H](c3ccccc3)c3ccccc32)cc1 | > 2500 nM |  | ED50 [1]: 100 mg/kg; ED50 [4]: 100 mg/kg
CSc1ccc(-c2[nH]c(-c3ccc(SC)cc3)c3c2CCCC3)cc1 | 500 nM | 500 nM | 
Cc1ccc(-c2[nH]c(-c3ccc(C)cc3)c3c2CCCC3)cc1 | 500 nM |  | IN [9]: inactive
c1ccc(-c2[nH]c(-c3ccccc3)c3c2CCCC3)cc1 | 100 nM | 1.5 nM | ED50 [1]: 50 mg/kg; ED50 [4]: 20 mg/kg
Fc1ccc(-c2[nH]c(-c3ccc(F)cc3)c3c2CCC3)cc1 | 100 nM | 2.9 nM | ED50 [1]: > 80 mg/kg; ED50 [4]: 20 mg/kg; inhibition in vivo at 2 mg/kg [10]: 14%; Gastric score [6]: 0.7
Nn1c(-c2ccccc2)c2c(c1-c1ccccc1)CCCC2 | 1000 nM | 1.8 nM | 
C1=CC2CCC1c1c(-c3ccccc3)[nH]c(-c3ccccc3)c12 | > 1000 nM | 35.6 nM | 
c1ccc(-c2[nH]c(-c3ccccc3)c3c2CCC3)cc1 | 250 nM |  | ED50 [1]: 10 mg/kg; ED50 [4]: 20 mg/kg
c1ccc(CN2Cc3c(-c4ccccc4)[nH]c(-c4ccccc4)c3C2)cc1 |  | > 100 nM | 
c1ccc(-c2[nH]c(-c3ccccc3)c3c2C2CCC3CC2)cc1 | 250 nM | 1.6 nM | ED50 [1]: > 40 mg/kg; ED50 [4]: > 40 mg/kg
c1cc(-c2[nH]c(-c3ccncc3)c3c2C2CCC3C2)ccn1 |  | > 100 nM | 
Fc1ccc(-c2[nH]c(-c3ccc(-n4ccnc4)cc3)c3c2CCCC3)cc1 | 500 nM | 42 nM | 
Fc1ccc(-c2[nH]c(-c3ccc(F)cc3)c3c2C2CCC3CC2)cc1 | 230 nM | 0.6 nM | ED50 [1]: > 20 mg/kg; ED50 [2]: 0.15 mg/kg/day; IC50 [3]: 0.12 nM; ED50 [4]: 3.5 mg/kg; IC50 [5]: 30000 nM; Gastric score [6]: 0.3
c1ccc(-c2sc(-c3ccccc3)c3ccccc23)cc1 | 1000 nM | 10.9 nM | 
Clc1cc2c(cc1Cl)C(c1ccccc1)NC2c1ccccc1 (centres undefined) |  | > 100 nM | 
c1ccc(C2NC(c3ccccc3)c3ccccc32)cc1 (centres undefined) | > 2500 nM |  | 
CNc1cc(-c2[nH]c(-c3ccc(F)c(NC)c3)c3c2C2CCC3C2)ccc1F |  | > 100 nM | 
c1ccc(-c2cn3c(c2-c2ccccc2)CCC3)cc1 | 2500 nM | 28.7 nM | 
Fc1ccc(C2NC(c3ccc(F)cc3)c3ccccc32)cc1 (centres undefined) |  | > 100 nM | 

Structure (SMILES) | IC50 [7] | IC50 [8] | also measured
Clc1ccc(-c2[nH]c(-c3ccc(Cl)cc3)c3c2CCCC3)cc1 | > 5000 nM | 5 nM | ED50 [1]: > 80 mg/kg; ED50 [4]: 20 mg/kg
CS(=O)(=O)Nn1c(-c2ccccc2)c2c(c1-c1ccccc1)CCCC2 | > 1000 nM | 500 nM | 
Cn1c(-c2ccccc2)c2c(c1-c1ccccc1)CCCC2 |  | > 1000 nM | 
Fc1ccc(-c2[nH]c(-c3ccc(F)cc3)c3c2C2C=CC3C2)cc1 | 500 nM | 4.5 nM | 
c1ccc(-c2[nH]c(-c3ccccc3)c3c2C2CCC3C2)cc1 | 100 nM | 2.6 nM | ED50 [1]: 80 mg/kg; ED50 [4]: 20 mg/kg; Gastric score [6]: 0.3
c1ccc(-c2cc(-c3ccccc3)n3c2CCC3)cc1 | < 1000 nM | 50 nM | 
CC1Cc2c(-c3ccccc3)[nH]c(-c3ccccc3)c2CC1C (centres undefined) | 1000 nM | 3.1 nM | 
c1ccc(-c2cc3n(c2-c2ccccc2)CCC3)cc1 | < 1000 nM | 10 nM | 
Cc1ccc(-c2cc(C(F)(F)F)nn2-c2ccc(S(N)(=O)=O)cc2)cc1 [CELECOXIB] |  |  | ED50 [11]: > 40 mg/kg; ED50 [2]: 0.32 mg/kg/day; Gastric score [6]: 0.7; ED50 [12]: 0.37 mg/kg/day; ED50 [13]: 10 mg/kg
CS(=O)(=O)c1ccc(-c2[nH]c(-c3ccc(S(C)(=O)=O)cc3)c3c2C2CCC3C2)cc1 |  | > 10000 nM | 
COc1ccc(-c2[nH]c(-c3ccc(OC)cc3)c3c2CCCC3)cc1 | 1000 nM | 21.3 nM | 
O=C(O)Cn1c(-c2ccccc2)c2c(c1-c1ccccc1)CCCC2 |  | > 100 nM | 
CS(=O)(=O)c1ccc(-c2[nH]c(-c3ccc(F)cc3)c3c2C2CCC3C2)cc1 (centres undefined) | > 5000 nM | 700 nM | 
COc1ccc2c(c1)c(CC(=O)O)c(C)n2C(=O)c1ccc(Cl)cc1 [INDOMETHACIN] |  |  | Gastric score [6]: 2.4
CC1=C(C)Cc2c(-c3ccccc3)[nH]c(-c3ccccc3)c2C1 | > 100 nM | 14.5 nM | 
c1cn(-c2ccc(-c3[nH]c(-c4ccc(-n5ccnc5)cc4)c4c3CCCC4)cc2)cn1 | 1000 nM | > 100 nM | 
CC1=C(C)Cc2c(c(-c3ccccc3)n(C)c2-c2ccccc2)C1 |  | > 1000 nM | 
c1ccc(-c2[nH]c(-c3ccccc3)c3c2CNC3)cc1 | 1000 nM | > 100 nM | 
CC(=O)Nc1cc(-c2[nH]c(-c3ccc(F)c(NC(C)=O)c3)c3c2C2CCC3C2)ccc1F |  | > 100 nM | 
Fc1ccc(-c2[nH]c(-c3ccc(F)cc3)c3c2CCCC3)cc1 | 100 nM | 1.7 nM | inhibition in vivo at 2 mg/kg/day [14]: 15%; ED50 [1]: 50 mg/kg; ED50 [4]: 20 mg/kg

From ChEMBL document CHEMBL1133534, “1,3-Diaryl-4,5,6,7-tetrahydro-2H-isoindole derivatives: a new series of potent and selective COX-2 inhibitors in which a sulfonyl group is not a structural requisite” (J Med Chem, 2000)
